Experiments:
[1] = target: T1, Glucocorticoid receptor (Rattus norvegicus) (UniProt P06536); test: Relative affinity [Ka compound/Ka Dex] for glucocorticoid receptors in cell-free competition assay
T1 sequence (whole entry): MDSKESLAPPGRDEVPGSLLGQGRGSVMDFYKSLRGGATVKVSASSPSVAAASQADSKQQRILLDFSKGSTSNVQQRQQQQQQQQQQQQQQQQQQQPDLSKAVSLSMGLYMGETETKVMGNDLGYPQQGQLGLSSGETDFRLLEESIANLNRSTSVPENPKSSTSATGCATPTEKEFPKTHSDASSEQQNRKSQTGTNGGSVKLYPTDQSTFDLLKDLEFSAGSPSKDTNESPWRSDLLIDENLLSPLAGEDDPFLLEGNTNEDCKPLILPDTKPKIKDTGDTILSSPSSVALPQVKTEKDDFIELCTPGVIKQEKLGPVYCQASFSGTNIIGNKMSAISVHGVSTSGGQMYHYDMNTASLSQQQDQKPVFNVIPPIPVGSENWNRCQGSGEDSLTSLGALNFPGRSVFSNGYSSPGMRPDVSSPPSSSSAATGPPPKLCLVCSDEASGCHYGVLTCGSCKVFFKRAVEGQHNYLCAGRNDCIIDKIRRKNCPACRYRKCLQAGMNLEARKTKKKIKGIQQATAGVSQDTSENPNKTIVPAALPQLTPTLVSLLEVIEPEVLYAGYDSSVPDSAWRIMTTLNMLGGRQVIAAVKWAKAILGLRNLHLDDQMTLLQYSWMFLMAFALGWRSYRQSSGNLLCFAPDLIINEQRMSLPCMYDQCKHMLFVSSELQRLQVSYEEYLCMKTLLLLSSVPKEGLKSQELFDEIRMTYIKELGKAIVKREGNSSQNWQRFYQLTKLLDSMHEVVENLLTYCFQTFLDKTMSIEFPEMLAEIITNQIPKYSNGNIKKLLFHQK
Procedure, shortened: (§1)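 Competition with [3H]Dex for glucocorticoid receptors, in HTC cell cytosol (0 °C) or in intact HTC cells (30 min, 37 °C). Relative affinity is the ratio of Dex to steroid concentrations giving 50% inhibition of [3H]Dex binding, corrected by the Rodbard method for partial receptor occupancy by uncompeted [3H]Dex. Averages of 2–4 experiments.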

[2] = target: T1, Glucocorticoid receptor (Rattus norvegicus); test: Relative affinity [Ka compound/Ka Dex] for glucocorticoid receptors in whole-cell competition assay; procedure, shortened: as §1
[3] = target: T1, Glucocorticoid receptor (Rattus norvegicus); test: Dex-NCS incubation on the subsequent inhibition of exchange binding with [3H]dexamethasone measured at pH 8.8 at 3h.; conditions: concentration not given here
Procedure, shortened: (§2)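 Crude HTC cytosol receptors in TAPS buffer were preincubated 3 h at 0 °C with Dex-NCS (290 or 580 nM) or cortisol (60 or 120 nM). Activated charcoal then removed free steroid and inactivated steroid-free receptors. Cytosol was adjusted to 1.9×10^-8 M [3H]Dex ± 575-fold unlabeled Dex and incubated for the stated times at 0 °C, final pH 8.8 or 7.6. Bound steroid was charcoal-separated; specific = total − nonspecific. Cortisol preincubation defined exchangeable binding. Run in duplicate; mean (SD, n).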

[4] = target: T1, Glucocorticoid receptor (Rattus norvegicus); test: Dex-NCS incubation on the subsequent inhibition of exchange binding with [3H]dexamethasone measured at pH 7.6 at 3h.; conditions: concentration not given here; procedure, shortened: as §2
[5] = target: T1, Glucocorticoid receptor (Rattus norvegicus); test: Dex-NCS incubation on the subsequent inhibition of exchange binding with [3H]Dexamethasone measured at pH 7.6 at 20h.; conditions: concentration not given here; procedure, shortened: as §2
[6] = target: T1, Glucocorticoid receptor (Rattus norvegicus); test: Dex-NCS incubation on the subsequent inhibition of exchange binding with [3H]dexamethasone measured at pH 7.6 at 1h.; conditions: concentration not given here; procedure, shortened: as §2
[7] = target: T1, Glucocorticoid receptor (Rattus norvegicus); test: Dex-NCS incubation on the subsequent inhibition of exchange binding with [3H]dexamethasone measured at pH 7.6 at 5h.; conditions: concentration not given here; procedure, shortened: as §2
[8] = target: T1, Glucocorticoid receptor (Rattus norvegicus); test: Dex-NCS incubation on the subsequent inhibition of exchange binding with [3H]dexamethasone measured at pH 8.8 at 5h.; conditions: concentration not given here; procedure, shortened: as §2
[9] = target: T1, Glucocorticoid receptor (Rattus norvegicus); test: Dex-NCS incubation on the subsequent inhibition of exchange binding with [3H]dexamethasone measured at pH 8.8 at 1h.; conditions: concentration not given here; procedure, shortened: as §2
[10] = target: Glucocorticoid receptor (Rattus norvegicus) (UniProt P06536); conditions: filed as partial agonist

SMILES	Relative affinity [1]	Relative affinity [2]	inhibition [3]	inhibition [4]	inhibition [5]	inhibition [6]	inhibition [7]	inhibition [8]	inhibition [9]	Agonist [10]
C[C@@H]1CC2C3CCC4=CC(=O)C=C[C@]4(C)[C@@]3(F)[C@@H](O)C[C@]2(C)[C@@]1(O)C(=O)COC(=O)c1c(C(F)(F)F)cccc1C(F)(F)F (some centres not stated)	0.079	0.0087	–	–	–	–	–	–	–	–
C[C@@H]1CC2C3CCC4=CC(=O)C=C[C@]4(C)[C@@]3(F)[C@@H](O)C[C@]2(C)[C@@]1(O)C(=O)CSCCN=C=S (some centres not stated)	–	–	37%	60.5%	45.7%	63.2%	56.6%	34.1%	43.8%	–
C[C@@H]1CC2C3CCC4=CC(=O)C=C[C@]4(C)[C@@]3(F)[C@@H](O)C[C@]2(C)[C@@]1(O)C(=O)CBr (some centres not stated)	0.021	0.063	–	–	–	–	–	–	–	Partial agonist
